Results: ChEMBL document CHEMBL1629583, “Establishment of in vitro susceptibility testing methodologies and comparative activities of piperacillin in combination with the penem {beta}-lactamase inhibitor BLI-489” (2009)
In brackets after ≈: the same amount, converted by molar mass.

Experiments:
Type in all cases: functional
Streptococcus agalactiae = assay: Antimicrobial activity against Streptococcus agalactiae clinical isolate after 18 to 22 hrs by broth microdilution method in presence of beta-lactamase inhibitor BLI-489
Summary of the method: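 Streptococci were tested by CLSI broth microdilution in Mueller-Hinton II broth plus 5% lysed horse blood. Piperacillin dilutions contained a constant 4 μg/ml BLI-489. Inoculum was 10^5 CFU/ml, incubated 18 to 22 h at 35°C in air. MIC was the lowest concentration with no visible growth.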

Morganella morganii = assay: Antimicrobial activity against Morganella morganii clinical isolate after 18 to 22 hrs by broth microdilution method in presence of beta-lactamase inhibitor Tazobactam
Summary of the method: (§1)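 Piperacillin-tazobactam was tested by CLSI broth microdilution in Mueller-Hinton II broth against clinical isolates. Inoculum was 10^5 CFU/ml, with 18 to 22 h incubation at 35°C in ambient air. MIC was read as the lowest concentration completely inhibiting visible growth.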

[1] = system: Stenotrophomonas maltophilia; assay: Antimicrobial activity against Stenotrophomonas maltophilia clinical isolate after 18 to 22 hrs by broth microdilution method in presence of beta-lactamase inhibitor Tazobactam; summary of the method: as §1
Streptococcus pneumoniae = assay: Antimicrobial activity against penicillin-susceptible Streptococcus pneumoniae clinical isolate after 18 to 22 hrs by broth microdilution method in presence of beta-lactamase inhibitor BLI-489
Summary of the method: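 Streptococci were tested by CLSI broth microdilution in Mueller-Hinton II broth plus 5% lysed horse blood. Piperacillin was serially diluted with BLI-489 fixed at a constant 4 μg/ml. Inoculum was 10^5 CFU/ml, with 18 to 22 h at 35°C in ambient air. MIC was the lowest concentration completely inhibiting growth by eye.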

[2] = system: Acinetobacter haemolyticus; assay: Antimicrobial activity against Acinetobacter haemolyticus clinical isolate after 18 to 22 hrs by broth microdilution method in presence of beta-lactamase inhibitor BLI-489
Summary of the method: (§2)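 CLSI broth microdilution in Mueller-Hinton II broth. Piperacillin serial dilutions were combined with BLI-489 held constant at 4 μg/ml. Inoculum was 10^5 CFU/ml. Plates were incubated 18 to 22 h at 35°C in ambient air. MIC was the lowest concentration completely inhibiting growth seen by the unaided eye. Piperacillin-tazobactam interpretive criteria were applied.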

[3] = system: Staphylococcus epidermidis; assay: Antimicrobial activity against methicillin-resistant Staphylococcus epidermidis clinical isolate after 18 to 22 hrs by broth microdilution method in presence of beta-lactamase inhibitor Tazobactam
Summary of the method: (§3)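 CLSI broth microdilution in Mueller-Hinton II broth. Antibiotic in serial dilution with the β-lactamase inhibitor held at a constant 4 μg/ml. Inoculum 10^5 CFU/ml. Incubated 18 to 22 h at 35°C in ambient air.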

Citrobacter koseri = assay: Antimicrobial activity against Citrobacter koseri clinical isolate after 18 to 22 hrs by broth microdilution method in presence of beta-lactamase inhibitor Tazobactam
Summary of the method: (§4)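 Piperacillin-tazobactam was tested on recent clinical isolates by CLSI broth microdilution in Mueller-Hinton II broth, with tazobactam at constant 4 μg/ml. Wells held 10^5 CFU/ml and were incubated 18 to 22 h at 35°C in ambient air. MIC was the lowest concentration with no growth visible to the unaided eye.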

[4] = system: Peptostreptococcus anaerobius; assay: Antimicrobial activity against Peptostreptococcus anaerobius clinical isolate after 18 to 22 hrs by broth microdilution method in presence of beta-lactamase inhibitor Tazobactam
[5] = system: Staphylococcus epidermidis; assay: Antimicrobial activity against methicillin-resistant Staphylococcus epidermidis clinical isolate after 18 to 22 hrs by broth microdilution method in presence of beta-lactamase inhibitor BLI-489; summary of the method: as §3
Haemophilus influenzae [6] = assay: Antimicrobial activity against beta-lactamase-negative Haemophilus influenzae clinical isolate after 18 to 22 hrs by broth microdilution method in presence of beta-lactamase inhibitor Tazobactam
Summary of the method: (§5)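 […] was used for CLSI broth microdilution with piperacillin-tazobactam. Inoculum was 10^5 CFU/ml, incubated 18 to 22 h at 35°C in ambient air. MIC was the lowest concentration with no growth visible to the unaided eye.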

Serratia marcescens = assay: Antimicrobial activity against Serratia marcescens clinical isolate after 18 to 22 hrs by broth microdilution method in presence of beta-lactamase inhibitor BLI-489
Summary of the method: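 CLSI broth microdilution in Mueller-Hinton II broth. Serial dilutions of piperacillin were tested with BLI-489 held at a constant 4 μg/ml. Inoculum was 10^5 CFU/ml. Plates were incubated 18 to 22 h at 35°C in ambient air. MIC was the lowest concentration giving complete growth inhibition by unaided eye.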

Enterobacter cloacae [7] = assay: Antimicrobial activity against Enterobacter cloacae clinical isolate after 18 to 22 hrs by broth microdilution method in presence of beta-lactamase inhibitor Tazobactam; summary of the method: as §4
Haemophilus influenzae [8] = assay: Antimicrobial activity against beta-lactamase-negative Haemophilus influenzae clinical isolate after 18 to 22 hrs by broth microdilution method in presence of beta-lactamase inhibitor BLI-489
Summary of the method: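 Haemophilus isolates were tested in Haemophilus test medium by CLSI broth microdilution. Serial piperacillin dilutions carried BLI-489 fixed at 4 μg/ml. Inoculum was 10^5 CFU/ml, incubated 18 to 22 h at 35°C in ambient air. MIC was the lowest concentration completely inhibiting growth by eye.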

Proteus mirabilis = assay: Antimicrobial activity against Proteus mirabilis clinical isolate after 18 to 22 hrs by broth microdilution method in presence of beta-lactamase inhibitor Tazobactam; summary of the method: as §1
Staphylococcus aureus = assay: Antimicrobial activity against methicillin-susceptible Staphylococcus aureus clinical isolate after 18 to 22 hrs by broth microdilution method in presence of beta-lactamase inhibitor BLI-489
Summary of the method: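 Piperacillin serially diluted with BLI-489 held at a constant 4 μg/ml, by CLSI broth microdilution in Mueller-Hinton II broth. Inoculum was 10^5 CFU/ml. Plates were incubated 18 to 22 h at 35°C in ambient air. MIC was the lowest concentration completely inhibiting growth seen by the unaided eye.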

Haemophilus influenzae [9] = assay: Antimicrobial activity against beta-lactamase-producing Haemophilus influenzae clinical isolate after 18 to 22 hrs by broth microdilution method in presence of beta-lactamase inhibitor Tazobactam; summary of the method: as §5
Enterobacter cloacae [10] = assay: Antimicrobial activity against AmpC beta-lactamase-producing Enterobacter cloacae clinical isolate after 18 to 22 hrs by broth microdilution method in presence of beta-lactamase inhibitor BLI-489; summary of the method: as §2
Klebsiella pneumoniae = assay: Antimicrobial activity against AmpC- producing Klebsiella pneumoniae clinical isolate after 18 to 22 hrs by broth microdilution method in presence of beta-lactamase inhibitor BLI-489; summary of the method: as §2
[11] = system: Peptostreptococcus anaerobius; assay: Antimicrobial activity against Peptostreptococcus anaerobius clinical isolate after 18 to 22 hrs by broth microdilution method

How did the MIC50 (Streptococcus agalactiae) turn out when `CCN1CCN(C(=O)N[C@@H](C(=O)N[C@@H]2C(=O)N3[C@@H]2SC(C)(C)[C@@H]3C(=O)O)c2ccccc2)C(=O)C1=O` [PIPERACILLIN] was run?
The MIC50 was no more than 0.004 µg/mL.

What about the MIC90 (Streptococcus agalactiae) of the same compound?
The MIC90 was 0.03 µg/mL.

And the MIC50 (Morganella morganii)?
The MIC50 was 0.5 µg/mL.

What about the MIC90 (Morganella morganii) of the same compound?
The MIC90 was 1 µg/mL.

And the MIC [1]?
Its MIC is greater than 128 µg/mL.

What about the MIC50 [1] of the same compound?
The MIC50 was greater than 128 µg/mL.

And the MIC90 [1]?
Its MIC90 is greater than 128 µg/mL.

And the MIC (Streptococcus pneumoniae)?
The MIC was no more than 0.004 µg/mL.

What about the MIC50 (Streptococcus pneumoniae) of the same compound?
Its MIC50 is no more than 0.004 µg/mL.

What about the MIC90 (Streptococcus pneumoniae) of the same compound?
The MIC90 was no more than 0.004 µg/mL.

What about the MIC50 [2] of the same compound?
Its MIC50 is 4 µg/mL.

And the MIC90 [2]?
The MIC90 was 16 µg/mL.

What about the MIC50 [3] of the same compound?
Its MIC50 is 1 µg/mL.

And the MIC90 [3]?
Its MIC90 is 8 µg/mL.

What about the MIC50 (Citrobacter koseri) of the same compound?
Its MIC50 is 2 µg/mL.

What about the MIC90 (Citrobacter koseri) of the same compound?
The MIC90 was 16 µg/mL.

And the MIC [4]?
Its MIC is no more than 0.015 µg/mL.

And the MIC50 [4]?
The MIC50 was no more than 0.015 µg/mL.

And the MIC90 [4]?
Its MIC90 is no more than 0.015 µg/mL.

What about the MIC50 [5] of the same compound?
The MIC50 was 0.5 µg/mL.

And the MIC90 [5]?
Its MIC90 is 8 µg/mL.

And the MIC50 (Haemophilus influenzae [6])?
The MIC50 was 0.008 µg/mL.

And the MIC90 (Haemophilus influenzae [6])?
The MIC90 was 0.03 µg/mL.

What about the MIC50 (Serratia marcescens) of the same compound?
Its MIC50 is 1 µg/mL.

And the MIC90 (Serratia marcescens)?
The MIC90 was 4 µg/mL.

What about the MIC50 (Enterobacter cloacae [7]) of the same compound?
The MIC50 was 2 µg/mL.

What about the MIC90 (Enterobacter cloacae [7]) of the same compound?
Its MIC90 is greater than 128 µg/mL.

And the MIC (Haemophilus influenzae [8])?
Its MIC is no more than 0.004 µg/mL.

What about the MIC50 (Haemophilus influenzae [8]) of the same compound?
The MIC50 was no more than 0.004 µg/mL.

And the MIC90 (Haemophilus influenzae [8])?
The MIC90 was 0.015 µg/mL.

And the MIC50 (Proteus mirabilis)?
Its MIC50 is 0.25 µg/mL.

And the MIC90 (Proteus mirabilis)?
Its MIC90 is 2 µg/mL.

What about the MIC50 (Staphylococcus aureus) of the same compound?
The MIC50 was 0.25 µg/mL.

What about the MIC90 (Staphylococcus aureus) of the same compound?
The MIC90 was 0.5 µg/mL.

What about the MIC50 (Haemophilus influenzae [9]) of the same compound?
Its MIC50 is 0.008 µg/mL.

And the MIC90 (Haemophilus influenzae [9])?
The MIC90 was 0.03 µg/mL.

What about the MIC50 (Enterobacter cloacae [10]) of the same compound?
Its MIC50 is 2 µg/mL.

What about the MIC90 (Enterobacter cloacae [10]) of the same compound?
The MIC90 was 8 µg/mL.

What about the MIC50 (Klebsiella pneumoniae) of the same compound?
The MIC50 was 16 µg/mL.

And the MIC90 (Klebsiella pneumoniae)?
Its MIC90 is greater than 128 µg/mL.

What about the MIC50 [11] of the same compound?
The MIC50 was 0.06 µg/mL (≈ 0.116 µM).

What about the MIC90 [11] of the same compound?
Its MIC90 is 0.06 µg/mL (≈ 0.116 µM).
